ChEMBL document CHEMBL2150970, “Synthesis, anticancer activities and molecular modeling studies of novel indole retinoid derivatives” (Eur J Med Chem, 2012)
Active and inactive are the calls of the source. No cut-off for these calls is given here.

Columns and labels:
[1] = test system: MCF-12A; experiment: Ratio of IC50 for human MCF12A cells to IC50 for human CAMA1 cells
Outline: (§1)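 Each IC50 came from the SRB assay after 3 days' exposure: 10⁴ cells/well, TCA fixation, 0.4% SRB, Tris solubilization, A515, triplicates, DMSO control. Ratio is immortalized normal breast MCF-12A IC50 over the breast cancer line's IC50. Media carried 10% FCS plus antibiotics: DMEM for most lines, DMEM with sodium pyruvate for CAMA-1/MDA-MB-157, glucose-rich RPMI for ZR-75-1, McCoy for SK-BR-3.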

[2] = test system: CAMA-1; experiment: Cytotoxicity against human CAMA1 cells after 3 days by SRB assay; format: functional, cell-based; details: CAMA-1, 72 h
Outline: (§2)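 Human cancer cells grown in DMEM with 10% FCS and penicillin/streptomycin (CAMA-1 medium also had 1% sodium pyruvate), at 37 °C, 5% CO2. Seeded at 10⁴ cells/well, dosed 24 h later, and exposed 3 days. Fixed with ice-cold 10% TCA for 60 min, stained 10 min with 0.4% SRB at room temperature, washed with 1% acetic acid, dye dissolved in 10 mM Tris base, A515 read. Triplicate runs with matched DMSO controls; IC50 determined.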

[3] = test system: T47D; experiment: Induction of apoptosis in ER-positive human T47D cells assessed as apoptotic cells at IC50 concentration after 3 days by Hoechst staining based fluorescent microscopy; format: functional, cell-based
[4] = test system: Huh-7; experiment: Cytotoxicity against human HuH7 cells after 3 days by SRB assay; format: functional, cell-based; outline: as §2
[5] = test system: SK-BR-3; experiment: Cytotoxicity against human SKBR3 cells after 3 days by SRB assay; format: functional, cell-based; details: SK-BR-3, 72 h
Outline: (§3)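 Cells at 10⁴/well were treated 24 h after seeding and exposed for three days. They were then fixed in ice-cold 10% TCA for 60 min at 4 °C, stained with 0.4% SRB for 10 min at room temperature, washed with 1% acetic acid and solubilised in 10 mM Tris base. Absorbance was read at 515 nm. IC₅₀ was determined in triplicate with DMSO vehicle controls.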

[6] = test system: MDA-MB-231; experiment: Induction of apoptosis in ER-negative human MDA-MB-231 cells assessed as apoptotic cells at 1.8 uM measured on day 2 by Annexin-V-FITC/propidium iodide staining based FACS flow cytometry; format: functional
Outline: (§4)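 Cells seeded at 5×10⁵ per plate (37 °C, 5% CO2) and treated the following day at two concentrations. On days 2 and 4 after treatment, 1×10⁶ cells were stained with a FITC Annexin V/propidium iodide kit, kept on ice in the dark, and analysed at once on a FACSCalibur. Mean percentage of Annexin V+/PI+ cells is reported. Controls: matched DMSO, plus camptothecin and 1% v/v H2O2 as positive controls.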

[7] = test system: T47D; experiment: Ratio of IC50 for human MCF12A cells to IC50 for human T47D cells; outline: as §1
[8] = test system: MCF7; experiment: Cytotoxicity against human MCF7 cells after 3 days by SRB assay; format: functional, cell-based; details: MCF7, 72 h; outline: as §3
[9] = test system: MCF7; experiment: Ratio of IC50 for human MCF12A cells to IC50 for human MCF7 cells; outline: as §1
[10] = test system: MDA-MB-453; experiment: Ratio of IC50 for human MCF12A cells to IC50 for human MDA-MB-453 cells; outline: as §1
[11] = test system: MDA-MB-361; experiment: Ratio of IC50 for human MCF12A cells to IC50 for human MDA-MB-361 cells; outline: as §1
[12] = test system: MDA-MB-231; experiment: Induction of apoptosis in ER-negative human MDA-MB-231 cells assessed as apoptotic cells at 3.6 uM measured on day 2 by Annexin-V-FITC/propidium iodide staining based FACS flow cytometry; format: functional; outline: as §4
[13] = test system: BT-20; experiment: Cytotoxicity against human BT20 cells after 3 days by SRB assay; format: functional, cell-based; details: BT-20, 72 h; outline: as §3
[14] = test system: MCF-12A; experiment: Ratio of IC50 for human MCF12A cells to IC50 for human BT20 cells; outline: as §1
[15] = test system: MDA-MB-231; experiment: Cytotoxicity against human MDA-MB-231 cells after 3 days by SRB assay; format: functional, cell-based; details: MDA-MB-231, 72 h; outline: as §3
[16] = test system: BT-474; experiment: Cytotoxicity against human BT474 cells after 3 days by SRB assay; format: functional, cell-based; details: BT-474, 72 h; outline: as §3
[17] = test system: HCT-116; experiment: Cytotoxicity against human HCT116 cells after 3 days by SRB assay; format: functional, cell-based; outline: as §2
[18] = test system: MDA-MB-157; experiment: Cytotoxicity against human MDA-MB-157 cells after 3 days by SRB assay; format: functional, cell-based; details: MDA-MB-157, 72 h; outline: as §3
[19] = test system: MDA-MB-453; experiment: Cytotoxicity against human MDA-MB-453 cells after 3 days by SRB assay; format: functional, cell-based; details: MDA-MB-453, 72 h; outline: as §3
[20] = test system: T47D; experiment: Cytotoxicity against human T47D cells after 3 days by SRB assay; format: functional, cell-based; outline: as §2
[21] = test system: MDA-MB-231; experiment: Induction of apoptosis in ER-negative human MDA-MB-231 cells assessed as apoptotic cells at 3.6 uM measured on day 4 by Annexin-V-FITC/propidium iodide staining based FACS flow cytometry; format: functional; outline: as §4
[22] = test system: MDA-MB-361; experiment: Cytotoxicity against human MDA-MB-361 cells after 3 days by SRB assay; format: functional, cell-based; details: MDA-MB-361, 72 h; outline: as §3
[23] = test system: ZR-75-1; experiment: Cytotoxicity against human ZR-75-1 cells after 3 days by SRB assay; format: functional, cell-based; details: ZR-75-1, 72 h; outline: as §3
[24] = test system: MDA-MB-231; experiment: Induction of apoptosis in ER-negative human MDA-MB-231 cells assessed as apoptotic cells at 1.83 uM after 3 days by Hoechst staining based fluorescent microscopy; format: functional, cell-based
[25] = test system: MCF-12A; experiment: Cytotoxicity against human MCF12A cells after 3 days by SRB assay; format: cell-based; details: 72 h; outline: as §3
[26] = test system: MDA-MB-231; experiment: Induction of apoptosis in ER-negative human MDA-MB-231 cells assessed as apoptotic cells at 1.8 uM measured on day 4 by Annexin-V-FITC/propidium iodide staining based FACS flow cytometry; format: functional; outline: as §4
[27] = test system: MDA-MB-157; experiment: Ratio of IC50 for human MCF12A cells to IC50 for human MDA-MB-157 cells; outline: as §1
[28] = Homo sapiens, Huh-7, 72 h, read-out: IC50
[29] = Homo sapiens, HCT-116, 72 h, read-out: IC50
[30] = Homo sapiens, T47D, 72 h, read-out: IC50

| Structure (SMILES) | IC50 [4, 28] | IC50 [5] | IC50 [8] | IC50 [13] | IC50 [15] | IC50 [16] | IC50 [17, 29] | IC50 [18] | IC50 [19] | IC50 [20, 30] | IC50 [22] | IC50 [23] | IC50 [25] | also measured |
| --- | --- | --- | --- | --- | --- | --- | --- | --- | --- | --- | --- | --- | --- | --- |
| CC1(C)CCC(C)(C)c2cc(C(=O)/C=C/c3c[nH]c4ccccc34)ccc21 | < 10 nM | 1290 nM | 1710 nM | 1310 nM | 1830 nM | 1910 nM | 20 nM | 1460 nM | < 10 nM | 100 nM | 60 nM | 3880 nM | 3920 nM | Ratio IC50 [1]: > 392; IC50 [2]: < 10 nM; Activity [3]: Active; Activity [6]: 7.1%; Ratio IC50 [7]: 3.38; Ratio IC50 [9]: 2.29; Ratio IC50 [10]: > 392; Ratio IC50 [11]: 65.3; Activity [12]: 6.83%; Ratio IC50 [14]: 2.99; Activity [21]: 15.62%; Activity [24]: Active; Activity [26]: 10.53%; Ratio IC50 [27]: 2.68 |
| CC[C@@]1(O)C(=O)OCc2c1cc1n(c2=O)Cc2cc3ccccc3nc2-1 [CAMPTOTHECIN] | 60 nM | < 10 nM | < 10 nM | < 10 nM | < 10 nM | 12800 nM | < 10 nM | 20 nM | < 10 nM | < 10 nM | 170 nM | < 10 nM | < 10 nM |  |
| CC1(C)CCC(C)(C)c2cc(C(=O)/C=C/c3c[nH]c4ccc(Cl)cc34)ccc21 | 15400 nM |  |  |  |  |  | 10700 nM |  |  | 13100 nM |  |  |  |  |
| COc1ccc2[nH]cc(/C=C/C(=O)c3ccc4c(c3)C(C)(C)CCC4(C)C)c2c1 | 15500 nM |  |  |  |  |  | 13900 nM |  |  | 11400 nM |  |  |  |  |
| CC1(C)CCC(C)(C)c2cc(C(=O)/C=C/c3c[nH]c4ccc(Br)cc34)ccc21 | 14000 nM |  |  |  |  |  | 10800 nM |  |  | 11500 nM |  |  |  |  |
| CC1(C)CCC(C)(C)c2cc(C(=O)/C=C/c3c[nH]c4ccc(C(=O)O)cc34)ccc21 |  |  |  |  |  |  |  |  |  |  |  |  |  | IC50 ([4]; huh-7): Not Active; IC50 ([17]; hct-116): Not Active; IC50 ([20]; t47d): Not Active |
